The text below walks through data of BindingDB's records for doi:10.1021/jm00350a002 (1982).

This assay deals with T1, Cytochrome P450 2B1 (Rattus norvegicus, UniProt P00176).
T1 sequence (P00176 whole entry): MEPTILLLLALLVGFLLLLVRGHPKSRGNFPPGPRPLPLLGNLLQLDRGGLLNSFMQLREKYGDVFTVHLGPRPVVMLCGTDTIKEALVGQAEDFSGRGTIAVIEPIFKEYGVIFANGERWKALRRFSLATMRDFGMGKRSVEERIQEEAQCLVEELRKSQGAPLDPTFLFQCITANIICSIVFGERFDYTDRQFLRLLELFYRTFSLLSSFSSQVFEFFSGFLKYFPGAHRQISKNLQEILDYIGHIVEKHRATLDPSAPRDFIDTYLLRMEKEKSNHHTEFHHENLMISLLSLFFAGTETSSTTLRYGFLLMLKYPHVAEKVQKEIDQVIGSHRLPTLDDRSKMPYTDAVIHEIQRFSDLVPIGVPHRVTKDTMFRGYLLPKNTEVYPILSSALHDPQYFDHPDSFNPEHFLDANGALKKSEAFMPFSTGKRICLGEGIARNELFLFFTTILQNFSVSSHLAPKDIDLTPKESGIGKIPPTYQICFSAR
The assay can be described thus: Inhibitory potency to aminopyrine N-demethylase activity (P450) in hepatic microsomes from phenobarbitone-induced rats. Summed up:
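Microsomes (105000g pellet) from livers of male Wistar rats (100–150 g) given phenobarbitone ip on consecutive days. A 3.0 mL mix in 0.1 M K phosphate, pH 7.4, held aminopyrine 1.61 μmol, NADPH-generating system, semicarbazide and 5.6 mg protein, run 15 min. Formaldehyde was read by Nash/Hantzsch. Inhibitor went in DMSO or 0.07 M HCl, with solvent in controls. I50 came from seven concentrations.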

The IC50 is the concentration at which inhibition is half-maximal. Compound `Cc1nc2c(C)c(C)ccc2[nH]1` yielded an IC50 of 251 µM. `Clc1ccc2[nH]cnc2c1`: the IC50 was found to be 158 µM. Against the preceding compound, the IC50 is about 1.6-fold lower. On to `Cc1nc2cc(NC(=O)c3ccccc3)ccc2[nH]1`, for which the IC50 is 302 µM. Next, `CCc1nc2ccc(C)cc2[nH]1`: 269 µM; `O=[N+]([O-])c1cccc2[nH]cnc12`: 468 µM; `ClCc1nc2ccccc2[nH]1`: 141 µM.

The compound `O=[N+]([O-])c1ccc2[nH]cnc2c1` [5-Nitro-1H-benzoimidazole] showed a half-inhibitory concentration (IC50) of 309 µM. Next, `CC(C)Cc1nc2ccccc2[nH]1`: 158 µM; `Cc1ccc2[nH]cnc2c1` [5-methyl-1H-benzimidazole]: 575 µM.

The compound `CCCCCc1nc2cc(NC(C)=O)ccc2[nH]1` showed an IC50 of 158 µM. On to `O=[N+]([O-])c1cc(Cl)cc2[nH]cnc12`, for which half-maximal inhibition (IC50) required 129 µM. The value for `c1cncc(-c2nc3ccccc3[nH]2)c1` was 200 µM; that for `Cc1nc2cc(Cl)ccc2[nH]1` was 151 µM. In turn, `CC(=O)Nc1cc(Cl)cc2[nH]c(C)nc12` displayed an IC50 of 309 µM. Take `Cc1cccc2[nH]cnc12`: half-maximal inhibition (IC50) was put at 525 µM. For `FC(F)(F)c1nc2ccccc2[nH]1`, 257 µM corresponded to half-maximal inhibition (IC50). In turn, `Cc1nc2ccc([N+](=O)[O-])cc2[nH]1` showed an IC50 of 219 µM. The value for `CC(C)c1nc2ccccc2[nH]1` was 537 µM; that for `CCCc1nc2cc(C)c(C)cc2[nH]1` was 110 µM.

For the compound `NCc1nc2ccccc2[nH]1`, it took 457 µM to reach half-maximal inhibition (IC50). The value for `OC(c1ccccc1)c1nc2ccccc2[nH]1` (stereo not drawn) was 158 µM. The value for `Cc1ccc2nc(C)[nH]c2c1` was 479 µM.

`c1ccc2[nH]c(C3CC3)nc2c1` yielded an IC50 of 251 µM. The compound `CCCCC(=O)Nc1ccc2nc(C)[nH]c2c1` displayed an IC50 of 417 µM.

The compound `Fc1ccc2[nH]cnc2c1` yielded an IC50 of 437 µM.

Consider `CC(=O)Nc1ccc2nc(C)[nH]c2c1`, for which the IC50 was 1260 µM. Next, `CCCCc1nc2ccccc2[nH]1`: 120 µM; `CC(C)(C)c1nc2ccccc2[nH]1`: 302 µM.
